{"data": "Measured values of several laboratories", "note": "Compare with care: the assays were run in different laboratories."}
{"Compound": "Cc1cc(C(C)(C)C)c(O)c(C(C)(C)C)c1", "assay": "DPPH scavenging, absorbance", "setting": "30 min", "measurement": "IC50", "result": "308 µM"}
{"Compound": "CC(Cc1ccc(O)cc1)NCC(O)c1cc(O)cc(O)c1 (stereo not drawn)", "tested on": "THP-1", "assay": "TNF-α release, inhibitor", "setting": "17 h, LPS-stimulated", "measurement": "IC50", "result": "0.12 µM"}
{"Compound": "COc1c(N2CCNC(C)C2)c(F)cc2c(=O)c(C(=O)O)cn(C3CC3)c12 (stereo not drawn)", "tested on": "Haemophilus influenzae", "assay": "microbial growth", "measurement": "MIC", "result": "> 4 µg/mL"}
{"Compound": "O=C(Nc1ncc([N+](=O)[O-])s1)c1ccccc1O", "tested on": "Chikungunya virus", "assay": "viral replication, luciferase", "system": "BHK-21", "setting": "16 h", "measurement": "IC50", "result": "13.1 µM"}
{"Compound": "CCCCCCCCCOc1ccc2[nH]cc(CCN)c2c1", "tested on": "FaDu", "assay": "cell growth or viability", "setting": "72 h", "measurement": "IC50", "result": "7.3 µM"}
{"Compound": "O=c1c(O)c(-c2ccc(O[C@@H]3O[C@H](CO)[C@@H](O)[C@H](O)[C@H]3O)c(O)c2)oc2cc(O)cc(O)c12", "assay": "DPPH scavenging, absorbance", "measurement": "IC50", "result": "28.5 µg/mL"}
{"Compound": "O=C(Nc1ncc([N+](=O)[O-])s1)c1cccnc1", "tested on": "Chikungunya virus", "assay": "viral replication, luciferase", "system": "BHK-21", "setting": "16 h", "measurement": "IC50", "result": "> 100 µM"}
{"Compound": "COc1c2c(cc3c1OCO3)[C@]13C=C[C@H](OC)C[C@@H]1[N@](C2)C[C@H]3OC(=O)c1ccc2ccccc2c1", "tested on": "SAOS-2", "assay": "cell growth or viability, WST-1", "measurement": "IC50", "result": "> 10 µM"}
{"Compound": "COc1c(N2C[C@@H]3CCCN[C@@H]3C2)c(F)cc2c(=O)c(C(=O)O)cn(C3CC3)c12", "tested on": "Haemophilus influenzae", "assay": "microbial growth", "measurement": "MIC", "result": "> 4 µg/mL"}
{"Compound": "O=c1[nH]cnc2c1nnn2-c1cccc(Cl)c1", "tested on": "Chikungunya virus", "assay": "viral replication, luciferase", "system": "BHK-21", "setting": "16 h", "measurement": "IC50", "result": "> 100 µM"}
{"Compound": "C[C@H]1COc2c(N3CCN(C)CC3)c(F)cc3c(=O)c(C(=O)O)cn1c23", "tested on": "Haemophilus influenzae", "assay": "microbial growth", "measurement": "MIC", "result": "> 4 µg/mL"}
{"Compound": "CC(C)=CCC/C(C)=C/COc1cc(O)cc(O)c1C(=O)c1ccccc1", "assay": "DPPH scavenging, absorbance", "setting": "30 min", "measurement": "IC50", "result": "2330 µM"}
